Calls of active or inactive are those of the source. The calls are words filed in the database; no cut-off is given here.
Assays:
[1] = Ratio of drug level in rat brain to plasma; conditions: brain and plasma
[2] = target: 5-hydroxytryptamine receptor 6 (Rattus norvegicus) (UniProt P31388); experiment: Agonist activity at rat recombinant 5HT6 receptor assessed as increase in 5-HT-stimulated cAMP level at 1 uM by ELISA; format: functional
Procedure, shortened: (§1)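 cAMP accumulation measured by ELISA in cells expressing recombinant rat 5-HT6 receptor. Compound tested alone, without 5-HT, at 1, 3 and 10 µM to look for stimulation. 5-HT used as the stimulating reference.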

[3] = Bioavailability in rat; format: ADME, organism-based; conditions: in vivo
Rattus norvegicus [4] = experiment: Reversal of natural forgetting activity in rat assessed as novel object recognition at 10 mg/kg, ip after 24 hrs; format: functional, organism-based; design: dose 10 mg/kg
[5] = target: T1, 5-hydroxytryptamine receptor 2C (Homo sapiens, UniProt P28335); experiment: Binding affinity to 5HT2C receptor
T1 sequence (P28335 whole entry): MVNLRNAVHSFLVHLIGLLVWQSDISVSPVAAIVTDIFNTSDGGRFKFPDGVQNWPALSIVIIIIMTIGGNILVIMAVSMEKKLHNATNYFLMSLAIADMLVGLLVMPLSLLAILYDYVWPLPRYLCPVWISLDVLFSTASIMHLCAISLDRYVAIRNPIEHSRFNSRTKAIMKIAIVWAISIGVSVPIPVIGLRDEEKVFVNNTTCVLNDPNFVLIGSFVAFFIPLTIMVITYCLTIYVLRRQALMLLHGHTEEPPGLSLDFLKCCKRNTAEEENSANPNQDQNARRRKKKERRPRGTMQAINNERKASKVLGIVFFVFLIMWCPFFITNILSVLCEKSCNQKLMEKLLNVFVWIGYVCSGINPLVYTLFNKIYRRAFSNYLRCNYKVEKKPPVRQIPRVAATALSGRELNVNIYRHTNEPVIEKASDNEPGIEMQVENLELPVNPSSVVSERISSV

[6] = Clearance in rat; format: ADME, organism-based; conditions: in vivo
[7] = Half life in po dosed rat plasma; format: ADME, organism-based
Procedure, shortened: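 Rat pharmacokinetics; plasma half-life derived from the PO dosing arm.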

[8] = target: 5-hydroxytryptamine receptor 6 (Rattus norvegicus) (UniProt P31388); experiment: Agonist activity at rat recombinant 5HT6 receptor assessed as increase in 5-HT-stimulated cAMP level at 3 uM by ELISA; format: functional; procedure, shortened: as §1
Rattus norvegicus [9] = experiment: Reversal of natural forgetting activity in rat assessed as familiar object recognition at 3 mg/kg, ip after 24 hrs; format: functional, organism-based; design: dose 3 mg/kg
[10] = target: 5-hydroxytryptamine receptor 2A (Homo sapiens, UniProt P28223); experiment: Binding affinity to 5HT2A receptor
Sequence of 5-hydroxytryptamine receptor 2A (P28223 whole entry): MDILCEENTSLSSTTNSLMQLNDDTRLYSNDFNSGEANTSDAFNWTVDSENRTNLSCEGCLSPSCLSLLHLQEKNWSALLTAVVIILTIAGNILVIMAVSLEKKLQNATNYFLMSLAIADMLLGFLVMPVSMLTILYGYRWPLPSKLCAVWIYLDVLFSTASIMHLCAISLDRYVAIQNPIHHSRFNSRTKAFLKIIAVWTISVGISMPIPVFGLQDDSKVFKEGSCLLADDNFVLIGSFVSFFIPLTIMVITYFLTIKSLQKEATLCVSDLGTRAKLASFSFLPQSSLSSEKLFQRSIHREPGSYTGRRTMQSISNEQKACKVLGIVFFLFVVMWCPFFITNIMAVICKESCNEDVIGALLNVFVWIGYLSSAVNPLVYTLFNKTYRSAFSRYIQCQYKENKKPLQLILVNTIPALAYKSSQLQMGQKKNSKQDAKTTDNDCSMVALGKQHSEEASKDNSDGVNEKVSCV

[11] = target: 5-hydroxytryptamine receptor 6 (Rattus norvegicus) (UniProt P31388); experiment: Agonist activity at rat recombinant 5HT6 receptor assessed as increase in 5-HT-stimulated cAMP level at 10 uM by ELISA; format: functional; procedure, shortened: as §1
Rattus norvegicus [12] = experiment: Reversal of natural forgetting activity in rat assessed as familiar object recognition at 10 mg/kg, ip after 24 hrs; format: functional, organism-based; design: dose 10 mg/kg
[13] = target: 5-hydroxytryptamine receptor 6 (Rattus norvegicus) (UniProt P31388); experiment: Antagonist activity at rat recombinant 5HT6 receptor assessed as inhibition of 5-HT-stimulated cAMP level by ELISA; format: functional
Procedure, shortened: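 Cells expressing recombinant rat 5-HT6 receptor were stimulated with 5-HT. Inhibition of the 5-HT-stimulated cAMP accumulation was read by ELISA and expressed as a Kb.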

Rattus norvegicus [14] = experiment: Reversal of natural forgetting activity in rat assessed as novel object recognition at 3 mg/kg, ip after 24 hrs; format: functional, organism-based; design: dose 3 mg/kg
[15] = Volume of distribution at steady state in rat; format: ADME, organism-based; conditions: in vivo, read-out: Vdss
[16] = target: T2, 5-hydroxytryptamine receptor 1A (Homo sapiens, UniProt P08908); experiment: Binding affinity to 5HT1A receptor
T2 sequence (P08908 whole entry): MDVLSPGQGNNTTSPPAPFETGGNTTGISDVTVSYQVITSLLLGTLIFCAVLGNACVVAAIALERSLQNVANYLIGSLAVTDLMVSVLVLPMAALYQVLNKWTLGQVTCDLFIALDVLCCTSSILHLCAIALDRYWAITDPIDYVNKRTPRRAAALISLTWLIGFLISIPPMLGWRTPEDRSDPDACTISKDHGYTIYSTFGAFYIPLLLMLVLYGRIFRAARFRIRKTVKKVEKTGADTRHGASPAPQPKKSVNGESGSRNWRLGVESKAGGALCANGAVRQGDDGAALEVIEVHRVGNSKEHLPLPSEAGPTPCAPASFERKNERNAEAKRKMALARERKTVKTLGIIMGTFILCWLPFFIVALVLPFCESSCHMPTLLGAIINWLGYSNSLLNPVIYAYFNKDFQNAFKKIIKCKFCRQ

Sequence of 5-hydroxytryptamine receptor 6 (Rattus norvegicus) (P31388 whole entry): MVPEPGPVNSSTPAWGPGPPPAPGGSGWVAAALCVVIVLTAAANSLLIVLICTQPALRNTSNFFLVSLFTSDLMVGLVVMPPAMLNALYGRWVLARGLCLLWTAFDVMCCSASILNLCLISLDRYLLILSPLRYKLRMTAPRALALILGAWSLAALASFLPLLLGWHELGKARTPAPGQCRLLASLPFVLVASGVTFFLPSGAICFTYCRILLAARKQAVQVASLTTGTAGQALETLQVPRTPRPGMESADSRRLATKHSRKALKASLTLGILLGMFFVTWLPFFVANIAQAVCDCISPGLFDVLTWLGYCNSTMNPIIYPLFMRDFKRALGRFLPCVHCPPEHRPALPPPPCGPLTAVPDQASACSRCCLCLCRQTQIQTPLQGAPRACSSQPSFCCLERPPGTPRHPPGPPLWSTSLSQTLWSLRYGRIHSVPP

Cc1c(O[C@@H](C)c2cccc(F)c2)cccc1C1CCNCC1
Kp [1]: 23
Activity [2]: inactive
bioavailability [3]: 90%
Activity (Rattus norvegicus [4]): Active
IC50 [5]: > 1000 nM
clearance [6]: 66 mL/min/kg
half-life [7]: 354 min
Activity [8]: inactive
Activity (Rattus norvegicus [9]): Active
IC50 [10]: > 1000 nM
Activity [11]: inactive
Activity (Rattus norvegicus [12]): Active
Kb [13]: 153 nM
Activity (Rattus norvegicus [14]): Active
Vd [15]: 12 L/kg
IC50 [16]: > 1000 nM

Reference: ChEMBL document CHEMBL1138454, “Synthesis and SAR of tolylamine 5-HT6 antagonists” (Bioorg Med Chem Lett, 2009)
